Experimental data from ChEMBL document CHEMBL4359929, “Piperidine and piperazine inhibitors of fatty acid amide hydrolase targeting excitotoxic pathology” (Bioorg Med Chem, 2019).
Active and inactive are the calls of the source. The calls are words filed in the database; no cut-off is given here.

Experiments:
Homo sapiens [1] = species: Homo sapiens; test: Selectivity ratio of IC50 for human full length ABHD6 expressed in Escherichia coli cells to IC50 for human recombinant MBP-tagged FAAH expressed in Escherichia coli cells by fluorescence based assay
[2] = target: Cannabinoid receptor 2 (Mus musculus) (UniProt P47936); test: Displacement of [3H]CP55940 from mouse CB2 receptor expressed in HEK293 cells by competition-equilibrium binding analysis; type: cell-based
How it was run: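 HEK293 cell membranes expressing mouse or human CB2; competition-equilibrium binding against [3H]CP-55,940.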

Hippocampus [3] = test: (§1) Neuroprotective activity against Sprague-Dawley rat hippocampus assessed as decrease in KA-induced excitotoxicity by measuring increase in GluR1 level in dense neuropil at 3 to 30 uM preincubated for 1 hr followed by KA stimulation for 2 hrs in continued presence of compound followed by KA wash out and then further incubation with compound for 24 hrs by immunostaining analysis; type: functional, tissue-based
How it was run: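 Same hippocampal slice kainic acid protocol (60 μM, 2 h, after 1 h pretreatment; 24 h recovery with compound). Fixed hippocampal tissue from each treatment group immunostained with anti-GluR1 (1:200).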

[4] = Stability in human plasma assessed as half life; type: ADME, cell-free
How it was run: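 Stability assessed as half-life in human, rat and mouse plasma and gastric fluid, and in human, rat and mouse liver microsomal preparations.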

Hippocampus [5] = test: as §1, with “syn protein” for “GluR1”; type: functional, tissue-based
[6] = target: T1, Monoacylglycerol lipase ABHD6 (Rattus norvegicus) (UniProt Q5XI64); test: Inhibition of ABHD6 in rat brain membrane at 1 to 10 uM incubated for 30 mins followed by incubation with FP-Rh probe for 45 mins by ABPP assay; type: cell membranes
T1 sequence (whole entry): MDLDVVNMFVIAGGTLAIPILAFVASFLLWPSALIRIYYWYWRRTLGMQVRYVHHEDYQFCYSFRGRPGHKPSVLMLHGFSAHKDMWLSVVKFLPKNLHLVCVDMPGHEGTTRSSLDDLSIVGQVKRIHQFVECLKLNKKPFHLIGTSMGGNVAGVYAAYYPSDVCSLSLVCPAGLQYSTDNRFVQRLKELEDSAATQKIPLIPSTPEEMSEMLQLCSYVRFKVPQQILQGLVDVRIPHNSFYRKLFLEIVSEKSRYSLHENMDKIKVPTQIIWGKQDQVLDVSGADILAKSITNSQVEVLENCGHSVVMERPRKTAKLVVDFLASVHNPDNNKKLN
How it was run: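 Gel-based competitive ABPP on rat brain membrane homogenates (10 mg/mL protein). Compound at 1 and 10 μM or DMSO for 30 min at room temperature, then 10 μM rhodamine-tagged fluorophosphonate probe for 45 min at room temperature. FAAH was run with a reference FAAH inhibitor at 10 μM as positive control. Serine hydrolase labelling read by in-gel fluorescence.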

[7] = Selectivity ratio of IC50 for human full length ABHD6 expressed in Escherichia coli cells to IC50 for rat recombinant His/GST-tagged FAAH expressed in Escherichia coli cells by fluorescence based assay
[8] = target: T2, Fatty-acid amide hydrolase 1 (Homo sapiens, UniProt O00519); test: Inhibition of human recombinant MBP-tagged FAAH expressed in Escherichia coli cells using AAMCA as substrate incubated for 15 mins followed by substrate addition and measured after every 20 mins for 4 hrs by fluorescence based assay
T2 sequence (O00519 whole entry): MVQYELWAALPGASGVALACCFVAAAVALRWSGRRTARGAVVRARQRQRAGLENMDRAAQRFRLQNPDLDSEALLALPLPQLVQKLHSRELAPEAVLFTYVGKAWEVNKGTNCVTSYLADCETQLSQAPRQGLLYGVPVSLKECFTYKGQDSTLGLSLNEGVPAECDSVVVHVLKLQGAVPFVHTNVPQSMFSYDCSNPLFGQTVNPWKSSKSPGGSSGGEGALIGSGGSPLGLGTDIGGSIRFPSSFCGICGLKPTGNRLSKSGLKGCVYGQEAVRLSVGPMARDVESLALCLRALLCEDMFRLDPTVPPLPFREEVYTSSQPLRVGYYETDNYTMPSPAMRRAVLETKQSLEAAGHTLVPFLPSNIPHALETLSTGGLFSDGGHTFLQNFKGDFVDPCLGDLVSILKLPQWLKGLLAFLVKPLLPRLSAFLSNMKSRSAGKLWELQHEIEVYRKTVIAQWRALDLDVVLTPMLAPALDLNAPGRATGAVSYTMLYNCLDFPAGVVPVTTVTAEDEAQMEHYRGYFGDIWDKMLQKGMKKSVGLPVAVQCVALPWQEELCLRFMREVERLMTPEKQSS
How it was run: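 Fluorescent enzyme assay in throughput format. Human recombinant FAAH or purified rat FAAH used arachidonoyl 7-amino-4-methylcoumarin amide as substrate; human recombinant MGL was run by a similar fluorometric procedure.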

Homo sapiens [9] = species: Homo sapiens; test: Selectivity ratio of IC50 for human recombinant His-tagged MGL expressed in Escherichia coli BL21 DE3 cells to IC50 for human recombinant MBP-tagged FAAH expressed in Escherichia coli cells by fluorescence based assay
Rattus norvegicus = species: Rattus norvegicus; test: Neuroprotective activity against Sprague-Dawley rat assessed as decrease in KA-induced seizure severity; type: functional, organism-based

Cannabinoid receptor 2 (Mus musculus), sequence (P47936 whole entry): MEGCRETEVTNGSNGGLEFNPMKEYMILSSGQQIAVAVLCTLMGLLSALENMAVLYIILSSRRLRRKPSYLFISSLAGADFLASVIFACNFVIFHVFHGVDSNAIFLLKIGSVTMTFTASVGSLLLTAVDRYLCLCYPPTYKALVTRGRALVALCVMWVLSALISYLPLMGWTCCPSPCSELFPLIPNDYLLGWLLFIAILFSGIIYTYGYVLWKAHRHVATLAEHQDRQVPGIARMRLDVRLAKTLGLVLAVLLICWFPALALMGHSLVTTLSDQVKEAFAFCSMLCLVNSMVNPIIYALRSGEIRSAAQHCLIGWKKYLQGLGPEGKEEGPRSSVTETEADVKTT

O=C(Oc1cccc(N2CCS(=O)(=O)CC2)c1)N1CCC(c2ccc(N3CCC3)cc2)CC1
Ratio IC50 (Homo sapiens [1]): > 1000 | Activity [2]: inactive | inhibition (Hippocampus [3]): Active | half-life [4]: > 1 h | inhibition (Hippocampus [5]): Active | inhibition [6]: inactive | Ratio IC50 [7]: > 1000 | IC50 [8]: 7.9 nM | Ratio IC50 (Homo sapiens [9]): > 1000 | Activity (Rattus norvegicus): Active

C[C@@H]1CN(c2ccc(F)cc2)CCN1C(=O)Oc1cccc(N2CCS(=O)(=O)CC2)c1
Ratio IC50 (Homo sapiens [1]): > 1000 | Activity [2]: inactive | half-life [4]: > 1 h | inhibition [6]: inactive | Ratio IC50 [7]: > 1000 | IC50 [8]: 11.7 nM | Ratio IC50 (Homo sapiens [9]): > 1000
